Laboratory results taken from ChEMBL document CHEMBL5247575 (J Med Chem, 2018).
Converted amounts (≈) assume the structure as drawn.

How the values were obtained:
Acinetobacter baumannii [1] = experiment: Antibacterial activity against Acinetobacter baumannii SL46 producing OXA-23/51 infected in sc dosed Swiss albino mouse administered 1 hr post infection and measured upto 7 days; assay type: functional; details: SL46, 168 h, time <= 7 day
Summary of the method: (§1)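 Peritonitis model: male and female Swiss albino mice infected intraperitoneally with 3.5×10^5 to 3×10^6 CFU/mouse in 5% hog gastric mucin (lethal to untreated mice within 24 h). […] Survival followed 7 days; PD50/PD90 by probit analysis.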

Acinetobacter baumannii [2] = experiment: Antibacterial activity against Acinetobacter baumannii NCTC 13303 producing OXA-26/51 infected in sc dosed Swiss albino mouse administered 1 hr post infection and measured upto 7 days; assay type: functional; details: NCTC 13303, 168 h, time <= 7 day; summary of the method: as §1
Acinetobacter baumannii [3] = experiment: Antibacterial activity against Acinetobacter baumannii NCTC 13301 producing OXA-23/51 infected in sc dosed Swiss albino mouse administered 1 hr post infection and measured upto 7 days; assay type: functional; details: for ED90 / ED50: NCTC 13301, 168 h, time <= 7 day; for ED50: read-out: PD50; summary of the method: as §1
Acinetobacter baumannii [4] = experiment: Antibacterial activity against Acinetobacter baumannii SL04 producing OXA-23/51 infected in Swiss mouse model of neutropenic lung infection assessed as reduction in log10CFU at 50 mg/kg
Acinetobacter baumannii [5] = experiment: Antibacterial activity against Acinetobacter baumannii PR476 producing OXA-24/40 by broth microdilution method; assay type: functional
Klebsiella pneumoniae [6] = experiment: Antibacterial activity against Klebsiella pneumoniae 660/1568 producing KPC-3 by broth microdilution method; assay type: functional
Acinetobacter baumannii [7] = experiment: Antibacterial activity against Acinetobacter baumannii SL04 producing OXA-23/51 infected in Swiss mouse model of neutropenic lung infection
Acinetobacter baumannii [8] = experiment: Antibacterial activity against ADC deleted Acinetobacter baumannii transfected with pWH1266 producing OXA-24/40 by broth microdilution method; assay type: functional
Escherichia coli = experiment: Antibacterial activity against Escherichia coli DH10B transfected with pBC SK (-) OXA-48 by broth microdilution method; assay type: functional
Acinetobacter baumannii [9] = experiment: Antibacterial activity against Acinetobacter baumannii SL46 producing OXA-23/51 infected in sc dosed Swiss albino mouse administered 1 hr post infection and measured upto 7 days; details: SL46, 168 h
Acinetobacter baumannii [10] = experiment: Antibacterial activity against Acinetobacter baumannii NCTC 13303 producing OXA-26/51 infected in sc dosed Swiss albino mouse administered 1 hr post infection and measured upto 7 days; details: NCTC 13303, 168 h; for ED50: read-out: PD50
Klebsiella pneumoniae [11] = experiment: Antibacterial activity against Klebsiella pneumoniae 977/1916 producing KPC-3 by broth microdilution method; assay type: functional

Compound	ED90 (Acinetobacter baumannii [3])	ED50 (Acinetobacter baumannii [3])	MIC (Acinetobacter baumannii [5])	MIC (Acinetobacter baumannii [7])	ED90 (Acinetobacter baumannii [10])	ED50 (Acinetobacter baumannii [10])	other results
CO/N=C(\C(=O)N[C@@H]1C(=O)N2C(C(=O)[O-])=C(C[N+]3(C)CCCC3)CS[C@H]12)c1csc(N)n1	> 100 mg/kg	> 100 mg/kg	1 µg/mL (≈ 2.08 µM)	–	–	–	ED90 (Acinetobacter baumannii [1]): 50 mg/kg; ED50 (Acinetobacter baumannii [1]; read-out: PD50): 50 mg/kg; ED90 (Acinetobacter baumannii [2]): 50 mg/kg; ED50 (Acinetobacter baumannii [2]; read-out: PD50): 50 mg/kg; Activity (Acinetobacter baumannii [4]): 0.98 log10CFU
C[C@@H](O)[C@H]1C(=O)N2C(C(=O)O)=C(S[C@@H]3CN[C@H](C(=O)N(C)C)C3)[C@H](C)[C@H]12 [MEROPENEM]	25 mg/kg	25 mg/kg	0.25 µg/mL (≈ 0.652 µM)	64 µg/mL (≈ 167 µM)	50 mg/kg	50 mg/kg	MIC (Klebsiella pneumoniae [6]): 2 µg/mL (≈ 5.22 µM); MIC (Acinetobacter baumannii [8]): > 16 µg/mL; MIC (Escherichia coli): 8 µg/mL (≈ 20.9 µM); ED90 (Acinetobacter baumannii [9]): 50 mg/kg; ED50 (Acinetobacter baumannii [9]; read-out: PD50): 50 mg/kg; MIC (Klebsiella pneumoniae [11]): 1 µg/mL (≈ 2.61 µM)
C[C@@H](O)[C@H]1C(=O)N2C(C(=O)O)=C(SCCNC=N)C[C@H]12 [IMIPENEM ANHYDROUS]	–	–	–	64 µg/mL (≈ 214 µM)	–	–	–
CN(C)c1cc(NC(=O)CNC(C)(C)C)c(O)c2c1C[C@H]1C[C@H]3[C@H](N(C)C)C(O)=C(C(N)=O)C(=O)[C@@]3(O)C(O)=C1C2=O [TIGECYCLINE]	> 6.25 mg/kg	> 6.25 mg/kg	–	4 µg/mL (≈ 6.83 µM)	> 6.25 mg/kg	> 6.25 mg/kg	–
COLISTIN	–	–	–	–	–	–	PD50 (Acinetobacter baumannii [3]; time <= 7.0 day): 16.6 mg/kg
